Tests used:
[1] = molecular target: T1, 5-hydroxytryptamine receptor 1A (Rattus norvegicus, UniProt P19327); assay: In vitro binding affinity towards 5-hydroxytryptamine 1A receptor by the displacement of [3H]8-OH-DPAT radioligand in rat hippocampal homogenates; format: tissue-based, Hippocampus
T1 sequence (P19327 whole entry): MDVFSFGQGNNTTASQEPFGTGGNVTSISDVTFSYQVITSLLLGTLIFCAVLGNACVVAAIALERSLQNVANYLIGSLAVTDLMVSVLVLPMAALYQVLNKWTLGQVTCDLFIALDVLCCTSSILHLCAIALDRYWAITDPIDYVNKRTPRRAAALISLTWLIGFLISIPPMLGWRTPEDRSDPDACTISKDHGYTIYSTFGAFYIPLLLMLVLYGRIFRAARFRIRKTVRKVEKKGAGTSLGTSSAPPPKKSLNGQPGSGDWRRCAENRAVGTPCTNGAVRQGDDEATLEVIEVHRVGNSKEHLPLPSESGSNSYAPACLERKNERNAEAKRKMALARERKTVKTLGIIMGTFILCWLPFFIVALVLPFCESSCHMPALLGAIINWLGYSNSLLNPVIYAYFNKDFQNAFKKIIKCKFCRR

[2] = molecular target: T2, Adrenergic receptor alpha-1 (Rattus norvegicus, UniProt P15823+P23944+P43140); assay: In vitro binding affinity towards alpha-1 adrenergic receptor by the displacement of [3H]prazosin radioligand in rat cortical homogenates
T2 sequence (P15823 whole entry): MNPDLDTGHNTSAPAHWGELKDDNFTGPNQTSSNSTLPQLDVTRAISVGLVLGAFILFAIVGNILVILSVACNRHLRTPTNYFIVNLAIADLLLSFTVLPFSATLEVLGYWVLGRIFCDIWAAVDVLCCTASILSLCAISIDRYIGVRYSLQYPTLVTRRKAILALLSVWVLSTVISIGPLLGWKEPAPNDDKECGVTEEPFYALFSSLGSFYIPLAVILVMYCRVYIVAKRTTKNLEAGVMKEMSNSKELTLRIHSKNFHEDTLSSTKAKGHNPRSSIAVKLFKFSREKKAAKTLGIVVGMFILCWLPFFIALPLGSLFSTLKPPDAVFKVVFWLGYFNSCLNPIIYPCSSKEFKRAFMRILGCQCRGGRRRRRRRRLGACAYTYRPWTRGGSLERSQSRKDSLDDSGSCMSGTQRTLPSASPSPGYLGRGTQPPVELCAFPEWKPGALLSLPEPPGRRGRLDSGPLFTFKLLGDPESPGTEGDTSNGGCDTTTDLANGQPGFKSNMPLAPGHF
T2 sequence (P23944 whole entry): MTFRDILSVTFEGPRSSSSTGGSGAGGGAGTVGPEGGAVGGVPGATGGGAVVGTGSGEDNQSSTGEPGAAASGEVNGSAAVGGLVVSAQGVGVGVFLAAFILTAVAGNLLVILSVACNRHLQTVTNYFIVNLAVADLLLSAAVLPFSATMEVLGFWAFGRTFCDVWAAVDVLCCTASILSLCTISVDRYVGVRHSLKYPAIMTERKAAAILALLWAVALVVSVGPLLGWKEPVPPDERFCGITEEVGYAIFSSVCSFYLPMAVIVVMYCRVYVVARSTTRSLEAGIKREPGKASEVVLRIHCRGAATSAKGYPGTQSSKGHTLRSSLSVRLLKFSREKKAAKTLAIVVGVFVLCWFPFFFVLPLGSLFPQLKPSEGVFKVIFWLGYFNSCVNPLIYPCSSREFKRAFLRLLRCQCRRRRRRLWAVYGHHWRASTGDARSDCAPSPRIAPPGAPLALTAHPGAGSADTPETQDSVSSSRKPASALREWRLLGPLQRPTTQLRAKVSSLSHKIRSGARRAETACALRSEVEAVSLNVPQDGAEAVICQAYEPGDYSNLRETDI
T2 sequence (P43140 whole entry): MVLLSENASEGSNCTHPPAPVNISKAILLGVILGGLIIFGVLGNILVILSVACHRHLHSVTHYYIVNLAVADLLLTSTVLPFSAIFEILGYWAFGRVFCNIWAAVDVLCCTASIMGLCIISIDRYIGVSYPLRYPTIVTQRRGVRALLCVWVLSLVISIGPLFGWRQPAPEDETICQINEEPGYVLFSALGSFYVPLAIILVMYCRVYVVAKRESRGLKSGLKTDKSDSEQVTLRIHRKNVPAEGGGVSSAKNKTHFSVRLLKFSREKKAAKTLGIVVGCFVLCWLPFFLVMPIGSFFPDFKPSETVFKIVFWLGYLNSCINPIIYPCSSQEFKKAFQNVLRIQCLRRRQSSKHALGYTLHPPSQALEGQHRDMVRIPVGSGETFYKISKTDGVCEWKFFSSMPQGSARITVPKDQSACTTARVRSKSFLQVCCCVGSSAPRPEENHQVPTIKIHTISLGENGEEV
Outline: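 Rat cortical homogenates labelled with [3H]prazosin (0.2 nM), incubated 30 min at 25 °C. Stopped with cold 50 mM Tris pH 7.4, then rapid filtration. Triplicate, at least eight concentrations. Nonlinear regression gave IC50, converted to apparent Ki by Cheng-Prusoff. Means of at least two experiments ± SEM; values without SEM are single determinations.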

D(2) dopamine receptor [3] = molecular target: T3, D(2) dopamine receptor (Rattus norvegicus, UniProt P61169); assay: In vitro high binding affinity towards Dopamine receptor D2 by the displacement of [3H]quinpirole radioligand in rat striatal membranes; format: cell membranes, Membrane
T3 sequence (P61169 whole entry): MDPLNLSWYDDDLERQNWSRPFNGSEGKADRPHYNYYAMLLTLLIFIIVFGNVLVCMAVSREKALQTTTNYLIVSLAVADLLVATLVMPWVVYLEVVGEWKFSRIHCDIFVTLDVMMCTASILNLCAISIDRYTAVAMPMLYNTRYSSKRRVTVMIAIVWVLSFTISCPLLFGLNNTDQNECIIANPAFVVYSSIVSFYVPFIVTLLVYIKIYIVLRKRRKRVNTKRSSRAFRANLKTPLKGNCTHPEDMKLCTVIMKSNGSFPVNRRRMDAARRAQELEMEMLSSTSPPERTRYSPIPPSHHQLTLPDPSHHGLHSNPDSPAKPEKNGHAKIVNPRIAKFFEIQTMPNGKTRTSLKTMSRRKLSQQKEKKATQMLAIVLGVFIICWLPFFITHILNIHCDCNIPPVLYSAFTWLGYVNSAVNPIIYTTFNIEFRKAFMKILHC

D(2) dopamine receptor [4] = molecular target: T3, D(2) dopamine receptor; assay: In vitro low binding affinity towards Dopamine receptor D2 by the displacement of [3H]spiperone radioligand in rat striatal membranes; format: cell membranes, Membrane
[5] = molecular target: D(2) dopamine receptor (Rattus norvegicus) (UniProt P61169); assay: Ratio of Dopamine D2 receptor (low)and Dopamine D2 receptor (high)
Chain of D(2) dopamine receptor (Rattus norvegicus) (P61169 whole entry): as above
Outline: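 Ratio Ki(low)/Ki(high). Ki(low) comes from displacement of 1 nM [3H]spiperone in striatal membranes with 1 mM GppNHp and NaCl, 37 °C for 5 min. […] Both Ki values derived by Cheng-Prusoff from nine concentrations in triplicate; the ratio serves as an estimate of intrinsic activity.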

[6] = molecular target: T2, Adrenergic receptor alpha-1; assay: In vitro binding affinity towards Alpha-1 adrenergic receptor by the displacement of [3H]prazosin radioligand in rat cortical homogenates

Structure (SMILES) | Ki [1] [nM] | Ki [2] [nM] | Ki (D(2) dopamine receptor [3]) [nM] | Ki (D(2) dopamine receptor [4]) [nM] | Ratio [5] | Ki [6] [nM]
CNCCOc1cccc2c1CC(=O)N2 | 276 | 1057 | 2 | 147 | 74 | –
Fc1ccc(CNCCOc2ccc(Cl)c3[nH]cc(Cl)c23)cc1 | 685 | 229 | 50 | 59.5 | 1 | –
NCCOc1cccc2c1CC(=O)N2 | 664 | – | 6.93 | 268 | – | 11081
O=C1Cc2c(OCCNCc3ccc(F)cc3)ccc(Cl)c2N1 | 6560 | 431 | 1.3 | 13.8 | 11 | –
O=C1Cc2c(OCCNCc3cccs3)ccc(Cl)c2N1 | 59 | – | – | – | – | 5
O=C1Cc2c(OCCNCc3ccccc3)ccc(Cl)c2N1 | 2660 | 350 | 0.41 | 2.8 | 7 | –
O=C1Cc2c(OCCNCCCc3c[nH]c4ccccc34)ccc(F)c2N1 | 12 | 26 | 0.15 | 3.03 | 20 | –
c1ccc(CNC[C@H]2CCc3ccc4[nH]ccc4c3O2)cc1 | 0.4 | – | 1.9 | 35.9 | – | 24
Clc1ccc(CNCCOc2ccc(Cl)c3[nH]cc(Cl)c23)cc1 | – | 458 | 77.1 | 29.8 | 0.4 | –
O=C1Cc2c(OCCNCc3cccs3)ccc(F)c2N1 | 39 | – | 0.66 | 21.8 | – | 32
O=C1Cc2c(OCCNCc3ccccc3)ccc(F)c2N1 | 535 | – | 0.63 | 5.3 | – | 52
O=C1Cc2c(OCCNCC3CCCCC3)ccc(F)c2N1 | 17 | – | 0.65 | 5.6 | – | 380
O=C1Cc2c(OCCNCc3ccc(Cl)cc3)ccc(Cl)c2N1 | 1890 | – | 1.4 | 4.1 | – | 134
Clc1ccc(OCCNCc2ccccc2)c2c(Cl)c[nH]c12 | 219 | 66 | 7 | 19.9 | 3 | –
O=C1Cc2c(cccc2OCCNCc2ccccc2)N1 | 306 | – | 0.21 | 11.4 | – | 1448
Oc1ccc2c(c1)O[C@@H](CNCc1ccccc1)CN2 | – | – | 6.7 | 130 | – | –
O=C1Cc2c(OCCN3CCc4ccccc4C3)ccc(Cl)c2N1 | 17 | 143 | 0.55 | 4.27 | 8 | –
CN(CCCC(=O)c1ccc(F)cc1)CCOc1cccc2c1CC(=O)N2 | 253 | 9.5 | 3.1 | 24.1 | 8 | –
O=C1Cc2c(ccc3c2O[C@@H](CNCc2ccccc2)CC3)N1 | 8.5 | 165 | 0.14 | 5.9 | 42 | –
O=C1Cc2c(OCCNCc3ccc4ccccc4c3)ccc(F)c2N1 | 121 | 154 | 0.63 | 9 | 14 | –

Structure (SMILES) | Ki [1] [nM] | Ki [2] [nM] | Ki (D(2) dopamine receptor [3]) [nM] | Ki (D(2) dopamine receptor [4]) [nM] | Ratio [5] | Ki [6] [nM]
c1ccc(CCCCNCCOc2cccc3[nH]ccc23)cc1 | 0.4 | 11.5 | 5.3 | 14.4 | 3 | –
O=C(c1c[nH]c2c(Cl)ccc(OCCNCc3ccccc3)c12)C(F)(F)F | 51 | 97.5 | – | – | – | –
O=C1Cc2c(OCCN3Cc4ccccc4C3)ccc(Cl)c2N1 | 41 | – | 0.44 | 2.85 | – | 85
O=C1Cc2c(OCCN3CCc4ccccc4C3)ccc(F)c2N1 | 25 | – | 0.86 | 5.02 | – | 128
Oc1cccc(OCCNCc2ccccc2)c1 | 1780 | 5291 | – | 115 | 32 | –
Clc1ccc(OCCNCc2cccs2)c2c(Cl)c[nH]c12 | – | – | 12.3 | 38.4 | 3 | –
NCCOc1ccc(F)c2c1CC(=O)N2 | 25 | 25 | 12.1 | 916 | 76 | –
CN(CCOc1cccc2c1CC(=O)N2)Cc1ccccc1 | 6260 | – | 0.76 | 49.6 | – | 4829
O=C1Cc2c(cccc2OCCNCCCCc2ccccc2)N1 | 1.9 | 13 | 0.23 | 2.06 | 9 | –
O=C1Cc2c(OCCN3Cc4ccccc4C3)ccc(F)c2N1 | 13 | 268 | 2.08 | 16 | 7 | –
O=C1Cc2c(OCCNCc3ccc(-c4ccccc4)cc3)ccc(F)c2N1 | 340 | – | 4.8 | 27.4 | – | 220
O=C1Cc2c(OCCNCc3ccsc3)ccc(Cl)c2N1 | 83 | – | 0.24 | 3.32 | – | 14
CN(CCOc1ccc(Cl)c2c1CC(=O)N2)Cc1ccccc1 | 8 | 41 | 2.6 | 23.4 | 9 | –
O=C1Cc2c(OCCNCc3ccsc3)ccc(F)c2N1 | 24 | – | 0.84 | 17.8 | – | 39
CCCCNCCOc1ccc(Cl)c2c1CC(=O)N2 | – | 11 | 0.84 | 14.6 | 17 | –
O=C1Cc2c(OCCNCc3cccc(-c4ccccc4)c3)ccc(F)c2N1 | 625 | – | – | – | – | 2899
Cc1ccc(CNCCOc2ccc(Cl)c3c2CC(=O)N3)cc1 | 1170 | 334 | 0.64 | 5.5 | 9 | –
O=C1Cc2c(OCCNCc3ccc(-c4ccccc4)cc3)ccc(Cl)c2N1 | 38 | 268 | 17.4 | 46.7 | 3 | –
Clc1ccc(OCCNCc2ccccc2)c2cc[nH]c12 | 193 | 138.5 | 7.4 | 14.4 | 2 | –

From ChEMBL document CHEMBL1132231, “New generation dopaminergic agents. 6. Structure-activity relationship studies of a series of 4-(aminoethoxy)indole and 4-(aminoethoxy)indolone derivatives based on the newly discovered 3-hydroxyphenoxyethylamine D2 template” (J Med Chem, 1999)
